High-throughput results: PubChem, several laboratories
m-calpain inh: blocks pig calpain II enzyme activity | purified calpain II, fluorogenic peptide substrate, 30 min | inhibition, % at 16 µM | hit rate 0.37% among 220,000 | AID 1236;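 active means inhibition above about 50%, limit read from the data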
RanGTP-Imp inh: disruptors of Ran-importin-beta complex formation – biochemical, FRET, CFP-Ran, YFP-importin-beta, homogeneous, primary screen; hit rate 1.1% among 300,000; AID 2216; inhibition, % (test concentration not listed); cell-free CFP-Ran/YFP-importin-beta FRET ratio;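 active means more than half of the replicate wells show a fall in the fluorescence ratio signal beyond about 16%, limit read from the data, passing the limit was not always enough; inconclusive means exactly half of the replicate wells pass the set limit; inactive means fewer than half of replicates pass the limit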
Runt-CBFb FRET: inhibitors of human RUNX1 Runt domain binding to CBFb | Q01196+Q13951 | Cerulean-Runt/Venus-CBFb FRET ratio 530/480, 1 h | inhibition, % at 20 µM | hit rate 0.46% among 220,000 | AID 1496;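 active means inhibition over about 50% at 20 µM in the single-dose screen, limit read from the data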
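Assay system: Cerulean-Runt domain / Medium: Tris 50 mM pH 7.5, KCl, K2SO4, 0.01% BSA / Timing: protein complex preformed 1 h, compound exposure 1 h, room temperature, dark / Measured by: FRET, excitation 422 nm, emission at 530 and 480 nm / Evaluation: loss of energy transfer signal / Control set: 5 µM unlabeled CBFb as full-inhibition high control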
FAS-TE inh: inhibitors of human fatty acid synthase thioesterase domain; hit rate 0.67% among 360,000; P49327; recombinant FAS-TE, OMFH fluorogenic substrate, fluorescence endpoint; inhibition, % at 15 µM;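 active means compounds whose normalised, plate-corrected inhibition of enzyme fluorescence in the single-dose primary screen is 50% or more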
Target sequence (P49327 whole entry, looked up, the tested form may be a part): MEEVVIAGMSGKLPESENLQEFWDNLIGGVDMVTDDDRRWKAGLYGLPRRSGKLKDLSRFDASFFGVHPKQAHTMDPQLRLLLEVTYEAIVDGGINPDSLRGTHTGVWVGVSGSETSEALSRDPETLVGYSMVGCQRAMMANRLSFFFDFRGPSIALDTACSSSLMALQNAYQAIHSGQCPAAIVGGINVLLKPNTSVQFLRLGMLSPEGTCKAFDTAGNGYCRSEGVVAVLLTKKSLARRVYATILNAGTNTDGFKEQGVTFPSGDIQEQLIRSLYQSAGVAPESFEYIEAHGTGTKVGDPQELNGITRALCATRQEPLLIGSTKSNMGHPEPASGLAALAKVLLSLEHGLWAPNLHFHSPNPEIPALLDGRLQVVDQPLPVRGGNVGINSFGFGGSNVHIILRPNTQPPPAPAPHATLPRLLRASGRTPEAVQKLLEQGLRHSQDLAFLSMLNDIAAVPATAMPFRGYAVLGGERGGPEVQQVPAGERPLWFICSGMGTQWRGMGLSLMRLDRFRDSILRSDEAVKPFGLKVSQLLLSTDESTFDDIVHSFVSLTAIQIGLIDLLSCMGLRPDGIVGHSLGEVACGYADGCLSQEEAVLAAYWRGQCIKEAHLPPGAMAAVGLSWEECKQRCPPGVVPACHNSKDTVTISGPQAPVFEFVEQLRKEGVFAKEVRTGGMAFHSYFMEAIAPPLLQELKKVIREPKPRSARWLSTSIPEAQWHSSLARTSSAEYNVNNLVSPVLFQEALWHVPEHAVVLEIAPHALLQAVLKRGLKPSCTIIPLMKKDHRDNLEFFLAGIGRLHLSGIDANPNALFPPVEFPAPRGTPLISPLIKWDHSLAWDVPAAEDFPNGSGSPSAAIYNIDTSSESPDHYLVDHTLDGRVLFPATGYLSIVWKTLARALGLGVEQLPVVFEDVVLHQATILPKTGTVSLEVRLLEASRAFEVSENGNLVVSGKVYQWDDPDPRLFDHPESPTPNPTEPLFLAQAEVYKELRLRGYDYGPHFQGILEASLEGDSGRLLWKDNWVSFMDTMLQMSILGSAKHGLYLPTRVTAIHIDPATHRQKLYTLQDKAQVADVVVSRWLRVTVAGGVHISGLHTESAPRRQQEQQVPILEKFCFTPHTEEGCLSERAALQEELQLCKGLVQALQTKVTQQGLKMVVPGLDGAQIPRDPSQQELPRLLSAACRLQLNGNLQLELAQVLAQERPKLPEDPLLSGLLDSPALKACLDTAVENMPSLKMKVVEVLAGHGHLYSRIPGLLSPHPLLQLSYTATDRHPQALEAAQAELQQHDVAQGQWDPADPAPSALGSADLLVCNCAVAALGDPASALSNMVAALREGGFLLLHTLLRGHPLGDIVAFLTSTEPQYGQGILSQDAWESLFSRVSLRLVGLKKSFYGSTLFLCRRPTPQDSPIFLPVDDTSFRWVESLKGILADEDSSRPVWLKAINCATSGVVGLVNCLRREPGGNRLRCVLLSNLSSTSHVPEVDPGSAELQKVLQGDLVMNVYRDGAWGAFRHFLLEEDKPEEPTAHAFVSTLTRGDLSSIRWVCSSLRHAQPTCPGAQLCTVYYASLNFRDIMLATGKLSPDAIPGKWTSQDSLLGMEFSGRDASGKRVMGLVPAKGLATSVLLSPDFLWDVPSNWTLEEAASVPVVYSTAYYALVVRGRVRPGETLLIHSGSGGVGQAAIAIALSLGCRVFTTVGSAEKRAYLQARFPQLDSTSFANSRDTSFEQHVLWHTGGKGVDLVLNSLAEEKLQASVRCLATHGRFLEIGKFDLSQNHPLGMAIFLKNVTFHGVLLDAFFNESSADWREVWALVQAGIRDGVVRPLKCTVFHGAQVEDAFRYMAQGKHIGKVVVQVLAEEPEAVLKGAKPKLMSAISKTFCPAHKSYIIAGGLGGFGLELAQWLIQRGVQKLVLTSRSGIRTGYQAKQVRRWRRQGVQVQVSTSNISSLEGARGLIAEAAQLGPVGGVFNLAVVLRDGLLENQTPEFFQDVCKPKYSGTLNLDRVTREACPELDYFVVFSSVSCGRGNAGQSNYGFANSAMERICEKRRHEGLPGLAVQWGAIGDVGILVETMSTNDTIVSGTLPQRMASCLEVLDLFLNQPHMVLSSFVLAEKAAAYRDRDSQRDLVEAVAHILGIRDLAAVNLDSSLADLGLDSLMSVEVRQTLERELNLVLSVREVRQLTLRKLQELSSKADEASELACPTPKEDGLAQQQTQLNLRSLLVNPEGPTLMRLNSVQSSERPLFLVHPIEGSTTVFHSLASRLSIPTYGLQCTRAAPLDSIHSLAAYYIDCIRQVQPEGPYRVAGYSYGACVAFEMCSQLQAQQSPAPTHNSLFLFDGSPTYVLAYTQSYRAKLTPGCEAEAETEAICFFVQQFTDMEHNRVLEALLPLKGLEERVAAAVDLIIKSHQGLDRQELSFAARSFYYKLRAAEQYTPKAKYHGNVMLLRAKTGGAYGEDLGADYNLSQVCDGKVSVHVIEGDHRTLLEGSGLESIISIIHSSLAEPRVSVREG
Runt-SMMHC FRET: Runt domain-CBFb-SMMHC interaction inhibition; Cerulean-Runt/Venus-CBFb-SMMHC FRET ratio 530/480, 1 h; hit rate 0.74% among 220,000; inhibition, % at 20 µM; Q01196+Q13951; AID 1434;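 active means mean inhibition across duplicate retests at 20 µM reaching about 50%, limit read from the data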;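 further: inhibitors lower the FRET ratio by blocking Runt binding to CBFb-SMMHC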
Numbers stand for hits; . = inactive; ? = inconclusive; / = no result shown. A selection: hits, their analogues and other compounds. The true share with any hit is near 2.1%.

SMILES	m-calpain inh	RanGTP-Imp inh	Runt-CBFb FRET	FAS-TE inh	Runt-SMMHC FRET
COc1ccc(C=C2C(=O)OC(C)(C)OC2=O)cc1OC	.	.	.	.	.
Cn1cccc1C(=O)NCc1ccccn1	/	/	/	.	/
O=C(NCc1nnc2c(C(F)(F)F)cc(Cl)cn12)c1ccc2c(c1)OCO2	/	.	/	.	/
O=C(c1nn2c(C(F)(F)F)cc(-c3ccco3)nc2c1Br)N1CCCc2ccccc21	.	.	.	.	.
COc1cc(N2N=C(c3ccccc3)CC2c2ccccc2)c(C=O)cc1C=O (centres undefined)	/	31	/	.	/
O=C(NCc1ccco1)c1ccc2nc3sc4c(c3c(=O)n2c1)CCCC4	.	62.4	63.4	/	63.3
O=C(Nc1cccc(S(=O)(=O)N2CCCCC2)c1)C1COc2ccccc2O1 (centres undefined)	/	/	/	.	/
Cc1ccc(C)c(N(CC(=O)Nc2cc(Cl)ccc2Oc2ccccc2)S(C)(=O)=O)c1	.	.	.	.	.
O=c1oc2cc(O[C@@H]3OC[C@@H](O)[C@H](O)[C@H]3O)ccc2c2ccccc12	/	.	/	.	/
COc1ccc(OC)c(N=c2oc3cc(O)ccc3cc2C(N)=O)c1	.	158	120	.	117
CN1/C(=C\C(=O)c2cccs2)C(C)(C)c2ccccc21	.	17.7	.	.	85.5
COc1ccc(CCCC(=O)Nc2ccc(F)cc2)cc1	.	.	.	.	.
COC(=O)C1=CN(CCCN2CCCC2=O)C=C(C(=O)OC)C1c1cccs1	.	?	.	.	87
COc1ccc(CNC(=O)C2CCN(S(=O)(=O)c3ccc(-c4nn[nH]n4)cc3)CC2)cc1	51	.	.	.	.
O=C(Nc1c2ccccc2nc2ccccc12)C(Cl)(Cl)Cl	.	135	.	.	.
O=C(O)CN1C(=O)/C(=C\c2cn(-c3ccccc3)nc2-c2ccccc2)SC1=S	/	.	/	.	/
O=C(Nc1cccc(-c2nc3cccnc3s2)c1)C1c2ccccc2Oc2ccccc21	55	.	.	.	.
COc1ccc(N(C(=O)c2snc(C(N)=O)c2N)C(C(=O)NCC2CCCO2)c2ccc3ncccc3c2)cc1OC (centres undefined)	/	.	/	.	/
CCc1cc(=O)[nH]c(-n2[nH]c(-c3ccccc3)cc2=O)n1	.	.	.	.	.
CC(C)(C)C(=O)Oc1ccc2cc(-c3ccc4ccccc4n3)c(=O)oc2c1	.	28.1	.	.	59.5
C=CCC(=O)NC1CC(C)(C)Cc2c1cnn2-c1ccccc1C (centres undefined)	/	.	/	.	/
CCOc1ccc(C2N(c3ccc(F)cc3)C(=O)C3CCCN32)cc1OC (centres undefined)	.	21	.	.	.
Cn1c(=O)[nH]c2c(c1=O)CCO2	/	/	/	.	/
O=C(N/C(=C/c1cccc(Br)c1)c1nc(=S)[nH][nH]1)c1ccccc1	.	.	.	.	.
COc1ccc2c(COC(=O)CNS(=O)(=O)c3ccc(C)c(C)c3)cc(=O)oc2c1	/	/	/	.	/
SMILES	m-calpain inh	RanGTP-Imp inh	Runt-CBFb FRET	FAS-TE inh	Runt-SMMHC FRET
CC(C)c1ccc(CN2CCN(C(=O)CCl)CC2)cc1	.	/	.	.	.
O=C(CSc1n[nH]c(=O)[nH]c1=O)N/N=C/C=C\c1ccccc1	.	.	83	.	.
COc1ccccc1CCNC(=O)C(=O)NCCC1CCCCN1S(=O)(=O)c1ccccc1 (centres undefined)	/	37	/	.	/
O=C(CC1CC2CCC1C2)OCC(=O)c1c[nH]c2ccccc12 (centres undefined)	79	?	.	.	.
O=C(Nc1ccccc1)c1cc2n(n1)C(C(F)(F)F)CC(C1CC1)N2 (centres undefined)	.	.	.	.	.
Cc1ccc(S(=O)(=O)N2CCOCC2)cc1NC(=O)COC(=O)c1cc(=O)[nH]c2ccccc12	.	26	.	.	.
COc1ccccc1C(=O)NCCC(=O)NC1CCCCCC1	/	/	/	.	/
CCn1nc(NC(=O)c2ccccc2)c2cc3cccc(C)c3nc21	.	69.4	61.9	.	86.4
COc1ccc(NC(=O)Nc2cccc3c2O[C@@H](CN(C)CC2CCCCC2)[C@@H](C)CN([C@H](C)CO)C3=O)cc1	/	/	/	.	/
CCn1nc(NC(=O)C(C)C)c2cc3cccc(C)c3nc21	/	48.3	/	.	/
O=C(Cc1cn(Cc2cccc(Cl)c2)c2ccccc12)N1CCCC1	52	.	.	.	.
Cc1cccn2c(=O)c(/C=C(\C#N)C(N)=O)c(N3CCN(c4cccc(Cl)c4)CC3)nc12	/	.	/	.	/
CC(C)(C)C1CCc2onc(C(=O)NCc3ccc(F)cc3)c2C1 (centres undefined)	51.8	/	.	.	.
O=C1OCCN1C(=O)[C@H]1[C@H](c2ccc(F)cc2)C(c2ccccc2)=NN1c1ccccc1	/	/	/	.	/
COc1cc(/C=C(\C#N)C(=O)Nc2cccc(C(=O)O)c2)ccc1OCc1ccc(F)cc1	/	.	/	.	/
Nc1c(S(=O)(=O)c2ccccc2)c2nc3ccccc3nc2n1CCN1CCOCC1	.	.	.	.	.
CCC(C)C(NC(=O)c1ccc(Cl)cc1)C(=O)Nc1cccnc1 (centres undefined)	102	.	.	.	.
COc1ccc(CCN(Cc2cc3cccc(C)c3n3nnnc23)C(=O)c2ccncc2)cc1OC	.	.	/	/	/
Oc1c(/C=N/c2ccccn2)sc2ccccc12	.	22.6	.	.	.
Cc1cccc(C)c1N(CC(=O)Nc1cc(Cl)ccc1Oc1ccccc1)S(C)(=O)=O	52.0	.	.	.	.
Cc1nc(N2CCN(Cc3ccc4c(c3)OCO4)CC2)nc2c1C(=O)CC(c1ccco1)C2 (centres undefined)	67	.	.	.	.
COc1ccc(S(=O)(=O)Nc2cccc(S(=O)(=O)N3CCCCC3)c2)cc1	/	/	/	.	/
CCCCn1c(=NC(=O)c2cccnc2)c(C#N)cc2c(=O)n3cccc(C)c3nc21	.	107	124	.	58
C=CCOc1ccc(C2C(C#N)=C(N)N(Nc3ccccc3)C3=C2C(=O)CCC3)cc1OC (centres undefined)	.	.	89	.	104
CSc1nc(Oc2ccccc2)c2sccc2n1	54	.	.	.	.
SMILES	m-calpain inh	RanGTP-Imp inh	Runt-CBFb FRET	FAS-TE inh	Runt-SMMHC FRET
Cc1ccc(-c2nnc(Nc3ccc(C(=O)N(C)C)cc3)c3ccccc23)cc1S(=O)(=O)NCC1CCCO1 (centres undefined)	.	.	.	.	.
CCN(Cc1ccccc1)C(=O)Cc1c[nH]c2ccccc12	/	.	/	.	/
Cc1ccc(C)c(N(C(=O)Cc2cccs2)C(C(=O)NC2CCCC2)c2ccc(C)o2)c1 (centres undefined)	53.4	.	.	.	.
O=c1[nH]c2ccccc2nc1/C=C/c1ccc(F)cc1	.	38	.	.	.
COC(=O)/C(C#N)=C/c1c(N2CCN(Cc3ccc4c(c3)OCO4)CC2)nc2c(C)cccn2c1=O	.	.	.	.	.
Cc1ccc(N(C(=O)c2csnn2)C(C(=O)NCc2ccccc2)c2cccnc2)cc1 (centres undefined)	/	.	/	.	/
CN1/C(=C/C(=O)c2cccs2)Sc2ccccc21	.	.	.	.	82.9
COc1ccccc1-n1nnnc1SCc1ccccc1	.	?	.	.	.
